The values that follow come from PMC6399515 (Insect Biochemistry and Molecular Biology, 2016).

For data set [1], the system named is mosquito P450s.
The test system of data set [2] is all mosquito P450s of the panel apart from CYP6Z2 (CYP6M2, CYP6P2, CYP6P3, CYP6P4, CYP9J5). In words: in vitro. The following applies: Anopheles gambiae.
The target of data set [3] is T1, CYP6P3 (Anopheles gambiae, UniProt Q8T632).
T1 sequence (Q8T632 1-509): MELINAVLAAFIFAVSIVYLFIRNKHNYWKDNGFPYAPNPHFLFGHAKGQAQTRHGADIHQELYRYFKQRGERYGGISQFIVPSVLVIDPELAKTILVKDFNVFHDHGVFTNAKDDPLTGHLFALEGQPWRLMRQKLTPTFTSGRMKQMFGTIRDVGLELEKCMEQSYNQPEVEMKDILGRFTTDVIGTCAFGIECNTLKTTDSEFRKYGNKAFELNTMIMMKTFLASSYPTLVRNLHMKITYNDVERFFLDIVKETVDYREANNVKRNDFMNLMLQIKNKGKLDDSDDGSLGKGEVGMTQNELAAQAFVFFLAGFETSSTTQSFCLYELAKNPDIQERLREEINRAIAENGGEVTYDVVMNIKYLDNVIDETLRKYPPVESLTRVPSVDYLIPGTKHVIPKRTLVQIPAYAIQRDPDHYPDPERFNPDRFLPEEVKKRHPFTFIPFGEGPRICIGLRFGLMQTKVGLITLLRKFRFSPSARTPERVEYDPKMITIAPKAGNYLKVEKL
T1 sequence (Q86QH5 1-679 partner): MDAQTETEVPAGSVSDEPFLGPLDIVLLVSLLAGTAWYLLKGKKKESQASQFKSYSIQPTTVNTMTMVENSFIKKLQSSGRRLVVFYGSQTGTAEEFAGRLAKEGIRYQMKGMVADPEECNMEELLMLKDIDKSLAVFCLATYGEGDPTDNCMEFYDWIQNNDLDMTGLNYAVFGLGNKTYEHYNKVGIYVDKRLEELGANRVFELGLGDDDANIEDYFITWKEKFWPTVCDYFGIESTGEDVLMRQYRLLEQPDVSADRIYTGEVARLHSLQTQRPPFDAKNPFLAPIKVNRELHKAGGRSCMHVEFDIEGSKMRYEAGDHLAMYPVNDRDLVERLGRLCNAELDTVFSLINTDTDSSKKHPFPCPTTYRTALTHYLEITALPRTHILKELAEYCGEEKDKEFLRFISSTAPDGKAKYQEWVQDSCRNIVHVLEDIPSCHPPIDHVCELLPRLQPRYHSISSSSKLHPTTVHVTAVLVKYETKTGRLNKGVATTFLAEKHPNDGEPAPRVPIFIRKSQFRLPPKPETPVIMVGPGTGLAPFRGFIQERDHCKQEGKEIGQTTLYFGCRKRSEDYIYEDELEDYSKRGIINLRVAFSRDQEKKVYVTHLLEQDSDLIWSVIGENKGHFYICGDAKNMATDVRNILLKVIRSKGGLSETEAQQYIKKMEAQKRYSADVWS
T1 sequence (Q86QH4 1-128 partner): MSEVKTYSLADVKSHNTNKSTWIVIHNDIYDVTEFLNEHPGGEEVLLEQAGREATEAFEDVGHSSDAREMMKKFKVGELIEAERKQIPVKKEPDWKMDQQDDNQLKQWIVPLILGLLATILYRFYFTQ
In words: biochemical.

Data set [4] concerns the target T2, CYP6Z2 (Anopheles gambiae, UniProt A8I285).
T2 sequence (A8I285 1-492): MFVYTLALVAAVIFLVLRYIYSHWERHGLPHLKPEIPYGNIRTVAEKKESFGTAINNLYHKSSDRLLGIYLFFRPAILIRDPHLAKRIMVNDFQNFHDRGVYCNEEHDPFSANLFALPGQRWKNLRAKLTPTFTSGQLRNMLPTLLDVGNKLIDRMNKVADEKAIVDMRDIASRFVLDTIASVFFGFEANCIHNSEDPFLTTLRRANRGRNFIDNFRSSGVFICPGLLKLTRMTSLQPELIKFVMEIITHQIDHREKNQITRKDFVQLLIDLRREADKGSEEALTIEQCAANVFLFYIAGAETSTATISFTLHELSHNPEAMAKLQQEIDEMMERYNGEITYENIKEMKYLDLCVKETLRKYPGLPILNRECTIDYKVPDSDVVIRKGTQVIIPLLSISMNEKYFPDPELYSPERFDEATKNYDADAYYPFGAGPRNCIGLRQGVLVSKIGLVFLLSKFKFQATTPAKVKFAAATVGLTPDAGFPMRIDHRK
T2 sequence (Q86QH5 1-679 partner): T1 sequence (Q86QH5 1-679 partner)
T2 sequence (Q86QH4 1-128 partner): T1 sequence (Q86QH4 1-128 partner)
In words: biochemical.

The target in data set [5] is T2, CYP6Z2.
For data set [6], the system named is CYP6P5.
Data set [7] deals with An. gambiae Kisumu strain. In words: Glass tube assay, ovary development of adult females, Kisumu strain. It counts as in vivo, Anopheles gambiae. In short, it runs like this: (§1)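 Borosilicate glass tubes were coated with PPF at 0.55, 2.75 or 5.5 mg/m2, with an acetone-only tube as control, and used the day they were made. Per concentration, two groups of fifteen 5–7-day-old females (n = 30) were acclimated 60 min, then exposed 3 min. They were held 24 h on 10% sucrose, then five days in the insectary. Ovaries were dissected and scored normal or abnormal.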

Data set [8] has as its system all mosquito P450s of the panel except CYP6Z2 and CYP6P2 (CYP6M2, CYP6P3, CYP6P4, CYP9J5). In words: in vitro. To be noted: Anopheles gambiae.
Data set [9] has as its system An. gambiae Tiassalé strain. In words: Glass tube assay, ovary development of adult females, Tiassalé strain. It counts as in vivo, Anopheles gambiae. In short, it runs like this: as §1
The subject of data set [10] is CYP6P family and CYP6Z2. To be noted: Anopheles gambiae, pH 7.4.
The mark [11] stands for this setting: category of inhibition of DEF metabolism.
[12] abbreviates: 3 min exposure, half of 5.5 mg/m^2.

For orientation: IC50 means the concentration needed to halve the response being measured. As for `CC1(C)C(C=C(Cl)Cl)C1C(=O)OCc1cccc(Oc2ccccc2)c1` (mixture of isomers) [Permethrin, 3-phenoxybenzyl (1R,S)-cis,trans-3-(2,2-dichlorovinyl)-2,2-dimethylcyclopropanecarboxylate], in [1], the “strength of inhibition relative to PPF” value is recorded as 2–3 fold. The IC50 was 1 to 10 µM in data set [2] (pH 7.4, IC50 of DEF activity); 1 to 10 µM in data set [2] (pH 7.4, category of inhibition of DEF activity); 6.77 µM in [3]; 13.7 µM in data set [4] (IC50 of DEF metabolism); greater than 10 µM in [4] (setting [11]).
On to `CCCCOCCOCCOCc1cc2c(cc1CCC)OCO2` [PBO, piperonyl butoxide], for which the “Inhibition ratio (%): reduction of PPF depletion caused by PBO” value in data set [5] is recorded as 87.3%; in [6] it was 95.4%.
On to `CC(COc1ccc(Oc2ccccc2)cc1)Oc1ccccn1` (stereo not shown) [PPF, pyriproxyfen], for which the “% PPF depletion + PBO” value in [5] (Anopheles gambiae, pH 7.4) is listed as 8.41 ± 1.58%; in data set [6] (Anopheles gambiae, pH 7.4), 2.40 ± 2.01%. The “% PPF depletion −PBO” value is 66.26 ± 3.02% in data set [5] (Anopheles gambiae, pH 7.4) and 39.96 ± 1.04% in data set [6] (Anopheles gambiae, pH 7.4). Besides, the mosquitoes sterilized result was “completely sterilized” in data set [7] (3 min exposure to 5.5 mg/m^2), 76% in [7] (setting [12]) and 75% in [9] (3 min exposure to 5.5 mg/m^2). Moreover, the IC50 in [8] (pH 7.4, IC50 of DEF activity) was greater than 10 µM; in data set [8] (pH 7.4, category of inhibition of DEF metabolism) it was greater than 10 µM; in data set [3], 15.8 µM; in [4] (IC50 of DEF metabolism), 2.23 µM; in [4] (setting [11]), 1 to 10 µM. For the same compound, the “impact on ovary development” value in [9] (setting [12]) is “no impact”. The PPF depletion in [10] is 58–100%.
